Results published in ChEMBL document CHEMBL4425125, “Development of a Dual-Acting Antibacterial Agent (TNP-2092) for the Treatment of Persistent Bacterial Infections” (J Med Chem, 2016).
≈ marks a conversion by molar mass, not a printed value.

How the values were obtained:
[1] = tested on: Staphylococcus aureus; assay: Antimicrobial activity against Staphylococcus aureus isogenic forms expressing gyrA S84L mutant by broth dilution method; assay type: functional
Method in brief: (§1)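 MIC (μg/mL) on otherwise isogenic derivatives of S. aureus ATCC 29213 that carry the rifamycin-resistance allele rpoB H481Y and/or the quinolone-resistance alleles parC S80F and gyrA S84L. The wild-type parent is the reference strain. MICs were determined both by agar dilution and by broth dilution, tested side by side on the same panel.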

[2] = tested on: Streptococcus agalactiae; assay: Antimicrobial activity against Streptococcus agalactiae clinical isolates by broth dilution method; assay type: functional
[3] = tested on: Staphylococcus aureus; assay: Antimicrobial activity against Staphylococcus aureus isogenic forms expressing rpoB H481Y and parC S80F mutant by agar dilution method; assay type: functional; method in brief: as §1
[4] = Volume of distribution in iv dosed dog; settings: in vivo
[5] = biological target: DNA topoisomerase 2-alpha (Homo sapiens) (UniProt P11388)
[6] = Half life in iv dosed dog plasma; assay type: ADME, organism-based, Canis lupus familiaris
[7] = Half life in iv dosed rabbit plasma; assay type: ADME, organism-based, Oryctolagus cuniculus
[8] = tested on: Staphylococcus aureus; assay: Antimicrobial activity against methicillin-resistant Staphylococcus aureus 67-0; assay type: functional
[9] = tested on: Staphylococcus aureus; assay: Antimicrobial activity against Staphylococcus aureus isogenic forms expressing rpoB H481Y and gyrA S84L mutant by agar dilution method; assay type: functional; method in brief: as §1
[10] = tested on: Streptococcus pyogenes; assay: Antimicrobial activity against Streptococcus pyogenes clinical isolates by broth dilution method; assay type: functional
[11] = tested on: Staphylococcus aureus; assay: Antimicrobial activity against Staphylococcus aureus isogenic forms expressing rpoB H481Y and parC S80F mutant by broth dilution method; assay type: functional; method in brief: as §1
[12] = biological target: DNA gyrase (Staphylococcus aureus) (UniProt P0A0K8+P20831)
[13] = tested on: Staphylococcus aureus; assay: Antimicrobial activity against methicillin-resistant Staphylococcus aureus clinical isolates by broth dilution method; assay type: functional
[14] = tested on: Staphylococcus aureus; assay: Antimicrobial activity against Staphylococcus aureus isogenic forms expressing rpoB H481Y mutant by broth dilution method; assay type: functional; method in brief: as §1
[15] = tested on: Staphylococcus aureus; assay: Antimicrobial activity against Staphylococcus aureus isogenic forms expressing parC S80F mutant by broth dilution method; assay type: functional; method in brief: as §1
[16] = tested on: Staphylococcus epidermidis; assay: Antimicrobial activity against Staphylococcus epidermidis infected in mouse skin abscess model; assay type: functional
[17] = tested on: Staphylococcus aureus; assay: Antimicrobial activity against Staphylococcus aureus isogenic forms expressing gyrA S84L and parC S80F mutant by agar dilution method; assay type: functional; method in brief: as §1
[18] = tested on: Staphylococcus aureus; assay: […] activity against Staphylococcus aureus ATCC 29213 assessed as induction of bacterial kill at […] in presence of 1 ug/ml rifampin after 24 hrs
[19] = tested on: Staphylococcus epidermidis; assay: Antimicrobial activity against methicillin-resistant Staphylococcus epidermidis clinical isolates by broth dilution method; assay type: functional; settings: Staphylococcus epidermidis
[20] = Inhibition of wild type Staphylococcus aureus RNA polymerase assessed as reduction in RNA product formation
[21] = biological target: Topoisomerase IV (Staphylococcus aureus) (UniProt P0C1U9+P0C1S7)
[22] = Volume of distribution in iv dosed dog; settings: in vivo; remark: listed apart in the source
[23] = tested on: Streptococcus pyogenes; assay: Antimicrobial activity against Streptococcus pyogenes infected in rat central venous catheter infection model assessed as reduction in bacterial load; assay type: functional
[24] = tested on: Staphylococcus aureus; assay: Antimicrobial activity against methicillin-sensitive Staphylococcus aureus infected in mouse skin abscess model; assay type: functional
[25] = tested on: Staphylococcus aureus; assay: Antimicrobial activity against Staphylococcus aureus isogenic forms expressing gyrA S84L mutant by agar dilution method; assay type: functional; method in brief: as §1
[26] = Plasma clearance in iv dosed dog; assay type: ADME, organism-based, Canis lupus familiaris
[27] = tested on: Staphylococcus aureus; assay: Antimicrobial activity against wild type Staphylococcus aureus by broth dilution method; assay type: functional; method in brief: as §1
[28] = Inhibition of RIF-resistant Staphylococcus aureus RNA polymerase RpoB H481Y mutant assessed as reduction in RNA product formation
[29] = tested on: Staphylococcus aureus; assay: Antimicrobial activity against Staphylococcus aureus isogenic forms expressing rpoB H481Y/gyrA S84L/parC S80F mutant by agar dilution method; assay type: functional; method in brief: as §1
[30] = tested on: Staphylococcus aureus
[31] = tested on: Staphylococcus aureus; assay: Antimicrobial activity against methicillin-sensitive Staphylococcus aureus clinical isolates by broth dilution method; assay type: functional
[32] = tested on: Staphylococcus aureus; assay: Antimicrobial activity against Staphylococcus aureus isogenic forms expressing rpoB H481Y mutant by agar dilution method; assay type: functional; method in brief: as §1
[33] = tested on: Staphylococcus epidermidis; assay: Antimicrobial activity against methicillin-sensitive Staphylococcus epidermidis clinical isolates by broth dilution method; assay type: functional
[34] = tested on: Streptococcus pneumoniae; assay: Antimicrobial activity against Streptococcus pneumoniae clinical isolates by broth dilution method; assay type: functional
[35] = tested on: Staphylococcus aureus; assay: Antimicrobial activity against Staphylococcus aureus infected in rat […] model assessed as reduction in bacterial load in granuloma pouch fluid at 5 to 25 mg/kg, iv administered as single dose; assay type: functional
[36] = tested on: Staphylococcus aureus; assay: Antimicrobial activity against Staphylococcus aureus isogenic forms expressing rpoB H481Y and gyrA S84L mutant by broth dilution method; assay type: functional; method in brief: as §1
[37] = tested on: Staphylococcus aureus; assay: Antimicrobial activity against methicillin-sensitive Staphylococcus aureus infected in rat central venous catheter infection model assessed as reduction in bacterial load; assay type: functional
[38] = Half life in iv dosed mouse plasma; assay type: ADME, organism-based
[39] = tested on: Staphylococcus aureus; assay: Antimicrobial activity against Staphylococcus aureus ATCC 29213 assessed as mutation preventive concentration
[40] = Half life in iv dosed rat plasma; assay type: ADME, organism-based
[41] = tested on: Staphylococcus epidermidis; assay: Antimicrobial activity against Staphylococcus epidermidis infected in rat central venous catheter infection model assessed as reduction in bacterial load; assay type: functional
[42] = Plasma clearance in iv dosed rat; assay type: ADME, organism-based
[43] = tested on: Staphylococcus aureus; assay: Bactericidal activity against methicillin-sensitive Staphylococcus aureus 29213 infected in mouse macrophages assessed as induction of bacterial kill at 4 ug/ml in presence of 4 ug/ml rifampin after 24 hrs; assay type: functional
[44] = Plasma clearance in iv dosed rabbit; assay type: ADME, organism-based, Oryctolagus cuniculus
[45] = tested on: Staphylococcus aureus; assay: Antimicrobial activity against Staphylococcus aureus isogenic forms expressing parC S80F mutant by agar dilution method; assay type: functional; method in brief: as §1
[46] = tested on: Staphylococcus aureus; assay: Antimicrobial activity against wild type Staphylococcus aureus by agar dilution method; assay type: functional; method in brief: as §1
[47] = tested on: Staphylococcus aureus; assay: Antimicrobial activity against Staphylococcus aureus isogenic forms expressing gyrA S84L and parC S80F mutant by broth dilution method; assay type: functional; method in brief: as §1
[48] = tested on: Streptococcus pyogenes; assay: Antimicrobial activity against Streptococcus pyogenes infected in mouse skin abscess model; assay type: functional
[49] = tested on: Staphylococcus aureus; assay: Antimicrobial activity against Staphylococcus aureus isogenic forms expressing rpoB H481Y/gyrA S84L/parC S80F mutant by broth dilution method; assay type: functional; method in brief: as §1
[50] = tested on: Staphylococcus aureus; assay: Bactericidal activity against methicillin-resistant Staphylococcus aureus 67-0; assay type: functional

SMILES: CO[C@H]1/C=C/O[C@@]2(C)Oc3c(C)c(O)c4c(O)c(c(/C=N/N5CCC(N(C)C6([C@@H]7CCN(c8c(F)cn9c(=O)c(C(=O)O)cc(C%10CC%10)c9c8C)C7)CC6)CC5)c(O)c4c3C2=O)NC(=O)/C(C)=C\C=C\[C@H](C)[C@H](O)[C@@H](C)[C@@H](O)[C@@H](C)[C@H](OC(C)=O)[C@@H]1C
- MIC [1]: 0.015 mg/L (≈ 0.0124 µM)
- MIC [2]: 0.06 to 2 mg/L (≈ 0.0498 to 1.66 µM)
- MIC50 [2]: 0.12 mg/L (≈ 0.0996 µM)
- MIC90 [2]: 0.25 mg/L (≈ 0.207 µM)
- MIC [3]: 0.06 mg/L (≈ 0.0498 µM)
- Vd [4]: 0.09 to 0.17 L/kg
- CC50 [5]: > 150 µM
- half-life [6]: 1.6 to 11.7 h
- half-life [7]: 0.4 to 4.1 h
- MIC [8]: 0.008 mg/L (≈ 0.00664 µM)
- MIC [9]: 0.12 mg/L (≈ 0.0996 µM)
- MIC [10]: 0.008 to 0.12 mg/L (≈ 0.00664 to 0.0996 µM)
- MIC50 [10]: 0.03 mg/L (≈ 0.0249 µM)
- MIC90 [10]: 0.12 mg/L (≈ 0.0996 µM)
- MIC [11]: 0.25 mg/L (≈ 0.207 µM)
- CC50 [12]: 1.5 µM
- MIC50 [13]: 0.015 mg/L (≈ 0.0124 µM)
- MIC90 [13]: 0.015 mg/L (≈ 0.0124 µM)
- MIC [14]: 0.12 mg/L (≈ 0.0996 µM)
- MIC [15]: 0.015 mg/L (≈ 0.0124 µM)
- ED50 [16]: 4.8 to 10.7 mg/kg
- MIC [17]: 0.008 mg/L (≈ 0.00664 µM)
- Activity [18]: >=99.9%
- MIC50 [19]: 0.008 mg/L (≈ 0.00664 µM)
- MIC90 [19]: 0.5 mg/L (≈ 0.415 µM)
- IC50 [20]: 0.034 µM
- CC50 [21]: 1.7 µM
- Vd [22]: 0.09 to 0.17 L/kg
- Activity [23]: >3.1 log10CFU
- ED50 [24]: 1.4 to 3.8 mg/kg
- MIC [25]: 0.008 mg/L (≈ 0.00664 µM)
- clearance [26]: 0.01 to 0.08 L/h/kg
- MIC [27]: 0.015 mg/L (≈ 0.0124 µM)
- IC50 [28]: > 25 µM
- MIC [29]: 0.25 mg/L (≈ 0.207 µM)
- CC50 [30]: 2.7 µM
- MIC50 [31]: 0.008 mg/L (≈ 0.00664 µM)
- MIC90 [31]: 0.015 mg/L (≈ 0.0124 µM)
- MIC [32]: 0.06 mg/L (≈ 0.0498 µM)
- MIC50 [33]: ≤ 0.008 mg/L
- MIC90 [33]: 0.008 mg/L (≈ 0.00664 µM)
- MIC [34]: 0.06 to 0.25 mg/L (≈ 0.0498 to 0.207 µM)
- MIC50 [34]: 0.12 mg/L (≈ 0.0996 µM)
- MIC90 [34]: 0.12 mg/L (≈ 0.0996 µM)
- Activity [35]: 1 - 3.4 log10CFU
- MIC [36]: 0.5 mg/L (≈ 0.415 µM)
- Activity [37]: 2.8 - 3.4 log10CFU
- half-life [38]: 0.4 to 4.1 h
- Activity [39]: 0.12 µg/mL
- half-life [40]: 0.4 to 4.1 h
- Activity [41]: >3.1 log10CFU
- clearance [42]: 0.07 to 0.36 L/h/kg
- Activity [43]: >99.9%
- clearance [44]: 0.07 to 0.36 L/h/kg
- MIC [45]: 0.008 mg/L (≈ 0.00664 µM)
- MIC [46]: 0.008 mg/L (≈ 0.00664 µM)
- MIC [47]: 0.015 mg/L (≈ 0.0124 µM)
- ED50 [48]: 4.8 to 10.7 mg/kg
- MIC [49]: 2 mg/L (≈ 1.66 µM)
- MBC [50]: 0.5 mg/L (≈ 0.415 µM)

SMILES: CN[C@H](CC(C)C)C(=O)N[C@H]1C(=O)N[C@@H](CC(N)=O)C(=O)N[C@H]2C(=O)N[C@H]3C(=O)N[C@H](C(=O)N[C@H](C(=O)O)c4cc(O)cc(O)c4-c4cc3ccc4O)[C@H](O)c3ccc(c(Cl)c3)Oc3cc2cc(c3O[C@@H]2O[C@H](CO)[C@@H](O)[C@H](O)[C@H]2O[C@H]2C[C@](C)(N)[C@H](O)[C@H](C)O2)Oc2ccc(cc2Cl)[C@H]1O [VANCOMYCIN]
- MIC [8]: 1 mg/L (≈ 0.69 µM)
- MBC [50]: 1 mg/L (≈ 0.69 µM)
